About 1,700 (0.47%) of roughly 360,000 compounds were called active.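 The calls were made as follows: active = inhibition above its plate's cutoff, the mean of tested wells on that plate plus 3 SD (cut at about 29% in these data); inactive = the rest.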 Shown is part of a subset that was picked to be rich in actives.

Chain of Melanocortin receptor 4 (Homo sapiens) (P32245 whole entry, looked up): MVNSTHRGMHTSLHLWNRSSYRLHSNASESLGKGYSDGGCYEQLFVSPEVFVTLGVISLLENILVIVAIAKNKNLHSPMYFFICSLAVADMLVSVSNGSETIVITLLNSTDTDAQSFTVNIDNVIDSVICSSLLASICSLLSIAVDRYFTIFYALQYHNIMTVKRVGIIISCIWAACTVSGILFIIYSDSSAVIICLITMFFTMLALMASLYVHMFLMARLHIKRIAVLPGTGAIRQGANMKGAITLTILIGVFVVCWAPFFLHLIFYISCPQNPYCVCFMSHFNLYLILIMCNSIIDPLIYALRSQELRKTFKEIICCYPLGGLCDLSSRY

The assay deals with Melanocortin receptor 4 (Homo sapiens) (UniProt P32245). The assay can be described thus: blockers of MC4R Gs-cAMP response – cell-based, TR-FRET, antagonist arm of biased-ligand search, primary screen (AID 540295).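 Also: 0% = Melanotan II alone and 100% = Melanotan II plus saturating MCL0020.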 The conditions noted are these: MC4R-expressing cells, MTII-stimulated cAMP, LANCE TR-FRET; at 6.5 µM; hits give high values. The method in brief:
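Material: U2OS-MC4R stable cell line | Reagent: Melanotan II challenge after compound preincubation | Doses: One concentration, 6.5 µM nominal | Incubation: 30-min compound preincubation, 1-h Melanotan II challenge, 1-h detection, room temperature | Signal: TR-FRET cAMP assay | Replicates: One well per compound, no replicates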
In general terms: TR-FRET usually uses a lanthanide donor and a delayed reading to cut background.
Broadly, the inhibition is the change of the read-out against control, counted positive when it falls. In the case of `COC(=O)C1=C(C(=O)OC)C(c2cc([N+](=O)[O-])ccc2O)c2sc(=O)[nH]c2S1` (stereo unspecified), the inhibition is 33.3% (active).

For `Cn1ccs/c1=N\S(=O)(=O)c1ccc(C(C)(C)C)cc1`, the inhibition is 8.67% (inactive). As for `O=C(COC(=O)c1c2c(nc3ccccc13)CCCC2)c1ccc(Br)s1`, the inhibition is 33.9% (active). The value for `Cc1ccc(S(=O)(=O)NC(C(=O)N2CCOCCOCCOCCOCC2)c2ccccc2)cc1` (stereo unspecified) was -0.07% (inactive). The value for `CN(CC(=O)NC1CCCC1)S(=O)(=O)c1cnc[nH]1` was -1.7% (inactive); that for `Cc1c(CCC(=O)O)c(=O)oc2c(C)c(OCc3ccccc3Cl)ccc12` was 17.1% (inactive).

On to `O=C(NCc1ccccc1)C1=C[C@@H](c2ccccc2)C[C@@H](OCCCCO)O1`, for which the inhibition was -12.3% (inactive). For the compound `Cc1ccc(S(=O)(=O)CCC(=O)OCC(=O)N(C)C2CCS(=O)(=O)C2)cc1` (stereo unspecified), the inhibition is 0.56% (inactive). On to `O=C(CCc1nnc(Cc2ccc3c(c2)OCO3)o1)NCCc1ccccc1Cl`, for which the inhibition is 2.77% (inactive). Take `CCN1CCN(C(=O)CN(C)S(=O)(=O)c2ccc(OC)cc2)CC1`: the inhibition is 9.54% (inactive).

In the case of `Cc1ccc(C)c(S(=O)(=O)N2CCCOC2CNC(=O)C(=O)NC2CCCCC2)c1` (stereo unspecified), the inhibition is 4.1% (inactive).

In the case of `C[C@@H](NC(=O)c1nc[nH]c1C(=O)N1CCN(C(=O)OC(C)(C)C)CC1)c1ccccc1`, the inhibition is 15.2% (inactive). As for `Cc1ccc(OCC(=O)Nc2ccc(N3CCN(C(=O)c4ccco4)CC3)cc2)c(C)c1`, the inhibition is 12.1% (inactive). Take `COc1cc(S(=O)(=O)Nc2ncn[nH]2)ccc1Cl`: the inhibition was 3.99% (inactive). The value for `CCOC(=O)CSc1nc(N2CCOCC2)c2c(c1C#N)CC(C(C)C)OC2` (stereo unspecified) was 28.7% (active); that for `Cc1csc(/N=C/N(C)C)c1C#N` was 1.05% (inactive); that for `COC(=O)/C(=C1\Oc2ccc(C(C)(C)C)cc2S1)C(F)(F)F` was 13.2% (inactive). On to `Cc1ccc(C)c(NC(CC(=O)c2ccccc2)C(=O)OCC(=O)c2cccs2)c1` (stereo unspecified), for which the inhibition was -0.53% (inactive). The value for `Cc1nc(N2CCN(c3ccccn3)CC2)c2c(C)c(C(=O)Nc3ccc(F)c(Cl)c3)sc2n1` was 5.05% (inactive).

For the compound `COc1ccc2c(c1)C(=O)Nc1cc(Cl)ccc1N2`, the inhibition was -3.19% (inactive). The value for `Cc1ccc(NC(=O)C(C)OC(=O)C2CC3CCCC(C2)C3=O)cc1S(=O)(=O)N1CCOCC1` (stereo unspecified) was -1.35% (inactive); that for `COc1ccc(-c2ccc(CCC(=O)O)n2NC(=O)c2ccc(C(C)(C)C)cc2)cc1` was 11.2% (inactive).

Consider `Cc1ccc(S(=O)(=O)Nc2nc(C)cc(-n3nc(C)cc3C)n2)cc1`, for which the inhibition is 14.3% (inactive). Take `CCCC(C(=O)n1nc(C)cc1C)C(NS(=O)(=O)c1ccc(C)cc1)c1ccccc1` (stereo unspecified): the inhibition is 34.4% (active).

`Cc1ccc(-c2nnc(CN3CCN(C)CC3)o2)cc1`: the inhibition is 30.6% (active).

Turning to `CC(=O)Nc1ccc(C=Cc2ccc([N+](=O)[O-])cc2)cc1`, the inhibition was 1.16% (inactive).
